One block for each compound: values may come before it.
Columns and labels:
Type in all cases: ADME, organism-based
[1] = (§1) AUC (0 to 24 hrs) in HIV infected patient at 600 mg QD by HPLC/MS/MS analysis; parameters: time < 24 hr, dose 600 mg; details: male, human, plasma
In short: (§2)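 Plasma abacavir at steady state in HIV-1-infected adults dosed orally 600 mg QD or 300 mg BID under fasting, serial samples predose to 24 h (plus 1 h) on days 1 and 11; validated HPLC-MS/MS, calibration 2.5–2,500 ng/ml; noncompartmental parameters from actual times, BID AUC0-24 taken as 2 × AUC0-τ.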

Homo sapiens [2] = species on record: Homo sapiens; experiment: Ratio of AUC in HIV infected patient assessed as carbovir-triphosphate level per million cells to AUC in HIV infected patient at 600 mg QD by HPLC/MS/MS analysis; details: in vivo
In short: (§3)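 Per-subject ratio of intracellular CBV-TP AUC0-24 (PBMC, fmol/million cells, LC-MS/MS) to plasma abacavir AUC0-24 (HPLC-MS/MS), both by noncompartmental analysis from serial samples over 24 h on days 1 and 11 of oral 600 mg QD or 300 mg BID dosing in fasted HIV-1-infected adults.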

Homo sapiens [3] = experiment: (§4) Drug level at the end of dosing interval in HIV infected patient at 300 mg BID by HPLC/MS/MS analysis; details: in vivo; in short: as §2
Homo sapiens [4] = experiment: (§5) Drug level at the end of dosing interval in HIV infected patient at 600 mg QD by HPLC/MS/MS analysis; details: in vivo; in short: as §2
Homo sapiens [5] = species on record: Homo sapiens; experiment: Ratio of AUC in HIV infected male patient assessed as assessed as carbovir-triphosphate level per million cells to AUC in HIV infected male patient at 300 mg BID by HPLC/MS/MS analysis; details: in vivo; in short: as §3
Homo sapiens [6] = experiment: as §5; details: in vivo; in short: as §2; remark: listed apart in the source
Homo sapiens [7] = experiment: as §5; details: in vivo; in short: as §2; remark: listed apart in the source
Homo sapiens [8] = experiment: as §4; details: in vivo; in short: as §2; remark: listed apart in the source
Homo sapiens [9] = species on record: Homo sapiens; experiment: Ratio of AUC in HIV infected female patient assessed as assessed as carbovir-triphosphate level per million cells to AUC in HIV infected female patient at 300 mg BID by HPLC/MS/MS analysis; details: in vivo; in short: as §3
[10] = AUC (0 to 24 hrs) in HIV infected patient at 300 mg BID by HPLC/MS/MS analysis; parameters: time < 24 hr, dose 300 mg; details: human, plasma; in short: as §2
[11] = Cmax in HIV infected patient at 300 mg BID by HPLC/MS/MS analysis; parameters: dose 300 mg; details: human, in vivo; in short: as §2
Homo sapiens [12] = experiment: as §4; details: in vivo; in short: as §2; remark: listed apart in the source
[13] = Cmax in HIV infected patient at 600 mg QD by HPLC/MS/MS analysis; parameters: dose 600 mg; details: human, in vivo; in short: as §2
Homo sapiens [14] = species on record: Homo sapiens; experiment: Ratio of AUC in HIV infected male patient assessed as carbovir-triphosphate level per million cells to AUC in HIV infected male patient at 600 mg QD by HPLC/MS/MS analysis; details: in vivo; in short: as §3
[15] = as §1; parameters: dose 600 mg, time < 24 hr; details: human, plasma; in short: as §2
Homo sapiens [16] = species on record: Homo sapiens; experiment: Ratio of AUC in HIV infected female patient assessed as carbovir-triphosphate level per million cells to AUC in HIV infected female patient at 600 mg QD by HPLC/MS/MS analysis; details: in vivo; in short: as §3
Homo sapiens [17] = species on record: Homo sapiens; experiment: Ratio of AUC in HIV infected patient assessed as assessed as carbovir-triphosphate level per million cells to AUC in HIV infected patient at 300 mg BID by HPLC/MS/MS analysis; details: in vivo; in short: as §3
Homo sapiens [18] = species on record: Homo sapiens; experiment: (§6) Cmax in HIV infected patient assessed as carbovir-triphosphate level per million cells at 600 mg QD by HPLC/MS/MS analysis; parameters: dose 600 mg; details: in vivo
In short: (§7)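 Steady-state crossover in HIV-1-infected adults, oral abacavir 600 mg QD or 300 mg BID, fasted ≥10 h before and 2 h after dosing; blood drawn predose and 2–24 h postdose on days 1 and 11. PBMC isolated, counted in duplicate, lysed in ice-cold 70% methanol; CBV-TP measured by LC-MS/MS after anion exchange and alkaline phosphatase hydrolysis, converted to fmol/million cells; noncompartmental analysis.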

Homo sapiens [19] = species on record: Homo sapiens; experiment: as §6; parameters: dose 600 mg; details: in vivo; in short: as §7; remark: listed apart in the source
Homo sapiens [20] = species on record: Homo sapiens; experiment: as §6; parameters: dose 600 mg; details: in vivo; in short: as §7; remark: listed apart in the source
Homo sapiens [21] = species on record: Homo sapiens; experiment: (§8) AUC (0 to 24 hrs) in HIV infected patient assessed as carbovir-triphosphate level per million cells at 600 mg QD by HPLC/MS/MS analysis; parameters: dose 600 mg, time < 24 hr; details: in vivo; in short: as §7
Homo sapiens [22] = experiment: (§9) Drug level at end of dosing interval in HIV infected patient assessed as carbovir-triphosphate level per million cells at 300 mg BID by HPLC/MS/MS analysis; details: in vivo; in short: as §7
Homo sapiens [23] = species on record: Homo sapiens; experiment: (§10) AUC (0 to 24 hrs) in HIV infected patient assessed as carbovir-triphosphate level per million cells at 300 mg BID by HPLC/MS/MS analysis; parameters: time < 24 hr, dose 300 mg; details: in vivo; in short: as §7
Homo sapiens [24] = species on record: Homo sapiens; experiment: as §10; parameters: dose 300 mg, time < 24 hr; details: in vivo; in short: as §7
Homo sapiens [25] = species on record: Homo sapiens; experiment: (§11) Cmax in HIV infected patient assessed as carbovir-triphosphate level per million cells at 300 mg BID by HPLC/MS/MS analysis; parameters: dose 300 mg; details: in vivo; in short: as §7
Homo sapiens [26] = species on record: Homo sapiens; experiment: as §11; parameters: dose 300 mg; details: in vivo; in short: as §7; remark: listed apart in the source
Homo sapiens [27] = experiment: as §9; details: in vivo; in short: as §7; remark: listed apart in the source
Homo sapiens [28] = species on record: Homo sapiens; experiment: as §11; parameters: dose 300 mg; details: in vivo; in short: as §7; remark: listed apart in the source
Homo sapiens [29] = species on record: Homo sapiens; experiment: as §8; parameters: dose 600 mg, time < 24 hr; details: in vivo; in short: as §7; remark: listed apart in the source
Homo sapiens [30] = species on record: Homo sapiens; experiment: AUC (0 to 24 hrs) in HIV infected male patient assessed as carbovir-triphosphate level per million cells at 600 mg QD by HPLC/MS/MS analysis; parameters: dose 600 mg, time < 24 hr; details: in vivo; in short: as §7
Homo sapiens [31] = species on record: Homo sapiens; experiment: AUC (0 to 24 hrs) in HIV infected female patient assessed as carbovir-triphosphate level per million cells at 300 mg BID by HPLC/MS/MS analysis; parameters: dose 300 mg, time < 24 hr; details: in vivo

- AUC at 24 h [1]: 7260 ng·h/mL
- Ratio AUC (Homo sapiens [2]): 123
- Ct (Homo sapiens [3]): 0.026 µg/mL
- Ct (Homo sapiens [4]): 0.009 µg/mL
- Ratio AUC (Homo sapiens [5]): 102
- Ct (Homo sapiens [6]): 0.008 µg/mL
- Ct (Homo sapiens [7]): 0.009 µg/mL
- Ct (Homo sapiens [8]): 0.015 µg/mL
- Ratio AUC (Homo sapiens [9]): 105
- AUC at 24 h ([10]; female): 10900 ng·h/mL
- AUC at 24 h [10]: 7900 ng·h/mL
- AUC at 24 h ([10]; male): 6740 ng·h/mL
- Cmax [11]: 1840 ng/mL
- Cmax ([11]; male): 1590 ng/mL
- Ct (Homo sapiens [12]): 0.018 µg/mL
- Cmax ([13]; female): 4830 ng/mL
- Cmax [13]: 3850 ng/mL
- Cmax ([13]; male): 3430 ng/mL
- Ratio AUC (Homo sapiens [14]): 109
- AUC at 24 h ([15]; female): 11700 ng·h/mL
- AUC at 24 h [15]: 8520 ng·h/mL
- Ratio AUC (Homo sapiens [16]): 158
- Ratio AUC (Homo sapiens [17]): 103
SMILES: Nc1nc(NC2CC2)c2ncn([C@H]3C=C[C@@H](CO)C3)c2n1 [ABACAVIR]

- Cmax (Homo sapiens [18]): 114 fmol/10^6 cells
- Cmax (Homo sapiens [19]): 86.5 fmol/10^6 cells
- Cmax (Homo sapiens [20]): 198 fmol/10^6 cells
- AUC (Homo sapiens [21]): 1051 h·fmol/million cells
- Ct (Homo sapiens [22]): 18.7 fmol/10^6 cells
- AUC (Homo sapiens [23]): 814 h·fmol/million cells
- AUC (Homo sapiens [24]): 688 h·fmol/million cells
- Cmax (Homo sapiens [25]): 82.5 fmol/10^6 cells
- Cmax (Homo sapiens [26]): 58.5 fmol/10^6 cells
- Ct (Homo sapiens [27]): 37.2 fmol/10^6 cells
- AUC (Homo sapiens [14]): 1051 fmol·h
- Cmax (Homo sapiens [28]): 49.3 fmol/10^6 cells
- AUC (Homo sapiens [29]): 1851 h·fmol/million cells
- AUC (Homo sapiens [30]): 792 h·fmol/million cells
- AUC (Homo sapiens [31]): 1138 h·fmol/million cells
SMILES: Nc1nc(=O)c2ncn([C@H]3C=C[C@@H](COP(=O)(O)OP(=O)(O)OP(=O)(O)O)C3)c2[nH]1 [CARBOVIR 5'-TRIPHOSPHATE, (-)-]
